Experimental data published in ChEMBL document CHEMBL1153115, “Synthesis, antimalarial activity and cytotoxicity of 4-aminoquinoline-triazine conjugates” (Bioorg Med Chem Lett, 2010).

Key:
[1] = tested on: Plasmodium falciparum; experiment: Antiplasmodial activity against chloroquine-sensitive Plasmodium falciparum D6 by LDH release assay; format: functional, organism-based
[2] = tested on: Plasmodium falciparum; experiment: Antiplasmodial activity against chloroquine-resistant Plasmodium falciparum W2 by LDH release assay; format: functional, organism-based
[3] = Selectivity index, IC50 for african green monkey (Cercopithecus aethiops) Vero cells to IC50 for chloroquine-sensitive Plasmodium falciparum D6; format: functional
Outline: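 The selectivity index of antimalarial activity was calculated from Vero cell cytotoxicity relative to the antiplasmodial IC50 against each P. falciparum clone (D6 or W2).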

[4] = Cytotoxicity against pig LLC-PK11 cells; format: cell-based; details: Sus scrofa
Outline: (§1)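 Cytotoxicity was run in parallel on three mammalian lines: LLC-PK11 (pig kidney epithelial cells), HepG2 (human hepatoma cells) and Vero (monkey kidney […]). Compounds with no cytotoxicity up to the highest tested concentration, 48, were recorded as NC.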

[5] = tested on: HepG2; experiment: Cytotoxicity against human HepG2 cells; format: cell-based; outline: as §1
[6] = tested on: Vero; experiment: Cytotoxicity against african green monkey Vero cells; format: cell-based; details: Chlorocebus sabaeus; outline: as §1
[7] = Selectivity index, IC50 for african green monkey (Cercopithecus aethiops) Vero cells to IC50 for chloroquine-resistant Plasmodium falciparum W2

| Compound | IC50 [1] | IC50 [2] | Selectivity Index [3] | IC50 [4] | IC50 [5] | IC50 [6] | Selectivity Index [7] |
| --- | --- | --- | --- | --- | --- | --- | --- |
| Clc1ccc2c(NCCCNc3nc(NC4CCCCC4)nc(N4CCCCC4)n3)ccnc2c1 | 1.74 µM | 2.22 µM | 19.7 | 10.5 µM | 8.3 µM | 34.3 µM | 15.4 |
| COc1cc(Nc2nc(NCCCNc3ccnc4cc(Cl)ccc34)nc(N3CCOCC3)n2)cc(OC)c1 | 0.25 µM | 0.22 µM | 130.8 | 8.3 µM | 25.4 µM | 32.7 µM | 148.6 |
| COc1cccc2c1C(=O)c1c(O)c3c(c(O)c1C2=O)C[C@@](O)(C(=O)CO)C[C@@H]3O[C@H]1C[C@H](N)[C@H](O)[C@H](C)O1 [DOXORUBICIN] |  |  |  | 0.85 µM | 0.42 µM | 20 µM |  |
| C[C@@H]1CC[C@H]2[C@@H](C)C(=O)O[C@@H]3O[C@@]4(C)CC[C@@H]1[C@]32OO4 [ARTEMISININ] | 0.03 µM | 0.025 µM | >500 |  |  |  | >670 |
